A short description of data set [1]: Cmax in CD1 mouse assessed as pibrentasvir1 level at 6 mg/kg, po measured up to 24 hrs. Also noted: route oral, dose 6 mg/kg, time <=24. It counts as ADME, organism-based. Particulars: in vivo. An outline of the steps: (§1)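 CD-1 mice with free access to food and water received an oral gavage of prodrug or PIB at 10 mL/kg in 0.2% HPMC. The dose was adjusted for prodrug MW to equal 6 mg/kg PIB. K2EDTA blood was drawn at 0.25, 0.5, 1, 3, 6, 9, 12 and 24 h. Plasma was spun at 3200 x g for 5 min at ~4°C and stored below -15°C. PIB and prodrug were measured; AUC in ng·h/mL, Cmax in ng/mL.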

Data set [2] can be described thus: Equilibrium solubility of compound at pH 1 incubated for 24 to 48 hrs by HPLC analysis. The note with it: buffer, time 24-48 hrs. Type of data set: physicochemical. An outline of the steps: (§2)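 For equilibrium solubility, excess solid was added to 3–4 mL of medium, in triplicate. Suspension pH was read after equilibration. Solids were removed by centrifugation at 4000 rpm at 25 °C, and the supernatant was passed through a 0.45 µm filter, discarding the first 2 mL. The filtrate was quantified by HPLC against standard curves.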

The nature of data set [3]: Equilibrium solubility of compound at pH 7.4 incubated for 24 to 48 hrs by HPLC analysis. It counts as physicochemical. The note with it: buffer, time 24-48 hrs. An outline of the steps: as §2
The nature of data set [4]: Stability of compound at pH 7.4 assessed as prodrug remaining level at 125 ug/ml incubated for 24 hrs by HPLC analysis. Type of data set: physicochemical. The note with it: buffer, pH 7.4, 24 h, at 125 µg/mL. An outline of the steps:
(§3)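 A DMSO stock of about 1.25 mg/mL was diluted into 0.1 N HCl (pH 1) or 50 mM phosphate buffer (pH 7.4), giving final concentrations of ~125 µg/mL prodrug and 10% DMSO. The solution was filtered and held at 37 °C in the HPLC autosampler, with injections at several times over 24 h. Percent remaining was calculated from prodrug peak area relative to t0.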

A short description of data set [5]: AUC in CD1 mouse assessed as pibrentasvir1 level at 6 mg/kg, po measured up to 24 hrs. Type of data set: ADME, organism-based. Details: route oral, dose 6 mg/kg, time <=24. Particulars: in vivo. Put shortly:
as §1

Data set [6] in a line: Stability of compound at pH 1 assessed as prodrug remaining level at 125 ug/ml incubated for 24 hrs by HPLC analysis. It counts as physicochemical. Particulars: buffer, pH 1, 24 h, at 125 µg/mL. Put shortly:
as §3

Data set [7] is described as follows: Solubility in FeSSIF at pH 5. Type of data set: physicochemical. Put shortly: as §2

The results in this text go back to ChEMBL document CHEMBL4725393, “Prodrug Strategies to Improve the Solubility of the HCV NS5A Inhibitor Pibrentasvir (ABT-530)” (J Med Chem, 2020).

In brackets after ≈: the same amount, converted by molar mass. Where only a bound is given, the exact number is not on record here.

For `COC(=O)N[C@H](C(=O)N1CCC[C@H]1c1nc2cc(F)c([C@H]3CC[C@H](c4cc5nc([C@@H]6CCCN6C(=O)[C@@H](NC(=O)OC)[C@@H](C)OC)n(COC(=O)c6cccc(OP(=O)(O)O)c6)c5cc4F)N3c3cc(F)c(N4CCC(c5ccc(F)cc5)CC4)c(F)c3)cc2[nH]1)[C@@H](C)OC`, the Cmax (usually the peak of the concentration-time curve) in data set [1] worked out at 96 ng/mL. The solubility (thermodynamic) (commonly solubility found after equilibrating the solid with the medium) in data set [2] came to 397 µg/mL (≈ 296 µM); in data set [3] it was 827 µg/mL (≈ 616 µM). Further, the Stabilty in data set [4] was found to be 100%; in data set [6], 96%. For the same compound, the area under the curve (AUC) (in general, concentration integrated over time) in data set [5] was found to be 1510 ng·h/mL. For the same compound, the solubility (as a rule, the concentration that dissolves in the medium under given conditions) in data set [7] was more than 1000 µg/mL.
Regarding `COC(=O)N[C@H](C(=O)N1CCC[C@H]1c1nc2cc(F)c([C@H]3CC[C@H](c4cc5c(cc4F)nc([C@@H]4CCCN4C(=O)[C@@H](NC(=O)OC)[C@@H](C)OC)n5COC(=O)[C@@H](N)C(C)C)N3c3cc(F)c(N4CCC(c5ccc(F)cc5)CC4)c(F)c3)cc2[nH]1)[C@@H](C)OC`, the values for the thermodynamic solubility in data set [2] and in data set [3] were more than 1000 µg/mL and less than 0.2 µg/mL, respectively.
As to `COC(=O)N[C@H](C(=O)N1CCC[C@H]1c1nc2cc(F)c([C@H]3CC[C@H](c4cc5c(cc4F)nc([C@@H]4CCCN4C(=O)[C@@H](NC(=O)OC)[C@@H](C)OC)n5COC(=O)N(C)c4ncccc4COP(=O)(O)O)N3c3cc(F)c(N4CCC(c5ccc(F)cc5)CC4)c(F)c3)cc2[nH]1)[C@@H](C)OC`, the Cmax in data set [1] came to 567 ng/mL. In addition, the thermodynamic solubility in data set [2] and in data set [3] was more than 1000 µg/mL each time. For the same compound, the Stabilty was found to be 90% in data set [4] and 92% in data set [6]. The AUC in data set [5] was found to be 9750 ng·h/mL. Also, the solubility in data set [7] is more than 1000 µg/mL.
Turning to `COC(=O)N[C@H](C(=O)N1CCC[C@H]1c1nc2cc(F)c([C@H]3CC[C@H](c4cc5c(cc4F)nc([C@@H]4CCCN4C(=O)[C@@H](NC(=O)OC)[C@@H](C)OC)n5COC(=O)CCCOP(=O)(O)O)N3c3cc(F)c(N4CCC(c5ccc(F)cc5)CC4)c(F)c3)cc2[nH]1)[C@@H](C)OC`, in data set [1], the maximum concentration (Cmax) worked out at 784 ng/mL. Also, the thermodynamic solubility was found to be 609 µg/mL (≈ 465 µM) in data set [2] and 874 µg/mL (≈ 668 µM) in data set [3]. In addition, the Stabilty in data set [4] amounted to 80%; in data set [6] it was 76%. Besides, the AUC in data set [5] worked out at 12600 ng·h/mL. The same compound registered a solubility in data set [7] of more than 1000 µg/mL.
Take `COC(=O)N[C@H](C(=O)N1CCC[C@H]1c1nc2cc(F)c([C@H]3CC[C@H](c4cc5c(cc4F)nc([C@@H]4CCCN4C(=O)[C@@H](NC(=O)OC)[C@@H](C)OC)n5COC(=O)c4ccccc4COP(=O)(O)O)N3c3cc(F)c(N4CCC(c5ccc(F)cc5)CC4)c(F)c3)cc2[nH]1)[C@@H](C)OC`: the Cmax in data set [1] was 132 ng/mL. The solubility (thermodynamic) in data set [2] came to 543 µg/mL (≈ 400 µM); in data set [3], 92 µg/mL (≈ 67.8 µM). In addition, the Stabilty in data set [4] stood at 84%; in data set [6] it was 98%. In data set [5], the AUC stood at 2420 ng·h/mL. The compound further had a solubility in data set [7] of more than 1000 µg/mL.
For `COC(=O)N[C@H](C(=O)N1CCC[C@H]1c1nc2cc(F)c([C@H]3CC[C@H](c4cc5c(cc4F)nc([C@@H]4CCCN4C(=O)[C@@H](NC(=O)OC)[C@@H](C)OC)n5COC(=O)c4cccc(OP(=O)(O)O)c4)N3c3cc(F)c(N4CCC(c5ccc(F)cc5)CC4)c(F)c3)cc2[nH]1)[C@@H](C)OC`, the peak concentration (Cmax) in data set [1] was 46 ng/mL. Besides, the solubility (thermodynamic) in data set [2] and in data set [3] was more than 1000 µg/mL in each case. For the same compound, the Stabilty in data set [4] is 100%; in data set [6], 91%. Further, the AUC in data set [5] was 819 ng·h/mL.
